In brackets after ≈: the same amount, converted by molar mass. Activity calls are given as the source filed them. No cut-off for these calls is given here. Starred links: 1 amine or outer side, 2 acyl side, 3 side chain; linkers in the order of their positions; H or OH if unused. Non-standard residues stand in square brackets, D forms with d. Residues, ends and D or L forms follow the SMILES beside them. *: point of attachment. azaβ3(1Nal) = O=C(CN(Cc1cccc2ccccc12)N[*:1])[*:2]; X2 = O=C(CN(Cc1ccc2ccccc2c1)N[*:1])[*:2]; X1 = NC(=O)CN(Cc1cccc2ccccc12)N*; X3 = NC(=O)CN(Cc1ccc2ccccc2c1)N*; X4 = NCCCCN(CC(=O)[*:2])N[*:1]
How the values were obtained:
Vibrio splendidus = test: Antibacterial activity against Vibrio splendidus after 20 hrs by liquid growth inhibition assay; assay type: functional
Procedure, shortened: (§1)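 Vibrios cultured in saline poor broth (1% peptone, 1.5% NaCl, pH 7.2), diluted from mid-log phase to starting D600 = 0.001, then exposed to water-dissolved peptides at final 20–640 μg.mL-1. Incubated 20 h at 18°C; OD read at 595 nm. MIC is the lowest concentration giving 100% inhibition.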

Vibrio aestuarianus = test: Antibacterial activity against Vibrio aestuarianus after 20 hrs by liquid growth inhibition assay; assay type: functional; procedure, shortened: as §1
Priestia megaterium = test: Antibacterial activity against Bacillus megaterium after 20 hrs by liquid growth inhibition assay; assay type: functional
Procedure, shortened: (§2)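 Liquid growth inhibition with peptides dissolved in distilled water, final 20–640 μg.mL-1, added to mid-log bacteria at starting D600 = 0.001. Standard strains in poor broth (1% peptone, 0.5% NaCl, pH 7.5); pathogenic strains in poor broth plus 0.3% beef extract. Incubated 20 h at 30°C; growth read as OD at 595 nm; MIC taken as lowest concentration giving 100% inhibition.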

Salmonella typhimurium = test: Antibacterial activity against Salmonella typhimurium after 20 hrs by liquid growth inhibition assay; assay type: functional, Salmonella enterica subsp. enterica serovar Typhimurium; procedure, shortened: as §2
Pseudomonas aeruginosa = test: Antibacterial activity against Pseudomonas aeruginosa after 20 hrs by liquid growth inhibition assay; assay type: functional; procedure, shortened: as §2
Listeria monocytogenes = test: Antibacterial activity against Listeria monocytogenes after 20 hrs by liquid growth inhibition assay; assay type: functional
Procedure, shortened: (§3)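 Bacteria grown in brain heart infusion and challenged at mid-log phase (starting D600 = 0.001) with water-dissolved peptides at final 20–640 μg.mL-1. After 20 h at 30°C, OD at 595 nm was read. MIC is the lowest concentration giving complete (100%) growth inhibition.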

Vibrio alginolyticus = test: Antibacterial activity against Vibrio alginolyticus after 20 hrs by liquid growth inhibition assay; assay type: functional; procedure, shortened: as §1
Staphylococcus aureus = test: Antibacterial activity against Staphylococcus aureus after 20 hrs by liquid growth inhibition assay; assay type: functional; procedure, shortened: as §2
Enterococcus faecalis = test: Antibacterial activity against Enterococcus faecalis after 20 hrs by liquid growth inhibition assay; assay type: functional; procedure, shortened: as §3
[1] = (§4) Cytotoxicity against CHOK1 cells assessed as cell viability at 640 ug/ml after 36 hrs by MTT assay; assay type: cell-based, Cricetulus griseus, CHO-K1; details: chinese hamster, CHO-K1 cells; read-out: Activity
Procedure, shortened: (§5)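 CHO-K1 cells (1.34×10^4/well) in Ham F12 with L-glutamine and 10% foetal calf serum were preincubated 6 h at 37 °C, 5% CO2. Peptides in PBS were added at final 20–640 μg.mL−1 for 36 h. Viability was read by MTT reduction at 570 nm, with PBS as 100% and 1% Triton X-100 as 0% viability; triplicates.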

Escherichia coli = test: Antibacterial activity against Escherichia coli after 20 hrs by liquid growth inhibition assay; assay type: functional; procedure, shortened: as §2
Klebsiella pneumoniae = test: Antibacterial activity against Klebsiella pneumoniae after 20 hrs by liquid growth inhibition assay; assay type: functional; procedure, shortened: as §2
Vibrio harveyi = test: Antibacterial activity against Vibrio harveyi after 20 hrs by liquid growth inhibition assay; assay type: functional; procedure, shortened: as §1
[2] = Toxicity in rabbit erythrocytes assessed as hemolysis up to 320 ug/ml; assay type: cell-based, Oryctolagus cuniculus, Erythrocyte; details: read-out: Activity
Procedure, shortened: (§6)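 Freshly isolated rabbit erythrocytes were incubated 1 h at 37°C with peptide in PBS at 20 to 320 μg.mL−1. Supernatant OD was read at 415 nm, with PBS as zero and 1% Triton X-100 as 100% hemolysis; triplicate for each concentration and control.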

[3] = Toxicity in rabbit erythrocytes assessed as hemolysis; assay type: cell-based, Oryctolagus cuniculus, Erythrocyte; details: read-out: HD50 (the source's name); procedure, shortened: as §6
[4] = Ratio of toxicity in CHOK1 cells to MIC for Listeria monocytogenes; assay type: functional, CHO-K1
[5] = Ratio of HD50 for rabbit erythrocytes to MIC for Staphylococcus aureus; assay type: functional
[6] = Ratio of toxicity in CHOK1 cells to MIC for Staphylococcus aureus; assay type: functional, CHO-K1
CHO-K1 [7] = test: as §4; assay type: cell-based, Cricetulus griseus; details: chinese hamster, cho-k1, 36 h; procedure, shortened: as §5
[8] = Ratio of toxicity in CHOK1 cells to MIC for Salmonella typhimurium; assay type: functional, CHO-K1
[9] = Cytotoxicity against CHOK1 cells assessed as cell viability at 160 ug/ml after 36 hrs by MTT assay; assay type: cell-based, Cricetulus griseus; details: chinese hamster, CHO-K1 cells; read-out: Activity; procedure, shortened: as §5
CHO-K1 [10] = test: Cytotoxicity against CHOK1 cells assessed as cell viability up to 40 ug/ml after 36 hrs by MTT assay; assay type: cell-based, Cricetulus griseus; details: chinese hamster, cho-k1, 36 h; procedure, shortened: as §5
[11] = Salmonella enterica subsp. enterica serovar Typhimurium

MIC (Vibrio splendidus) | MIC (Vibrio aestuarianus) | MIC (Priestia megaterium) | MIC (Salmonella typhimurium; Salmonella enterica) | MIC (Pseudomonas aeruginosa) | MIC (Listeria monocytogenes) | MIC (Vibrio alginolyticus) | MIC (Staphylococcus aureus) | MIC (Enterococcus faecalis) | MIC (Escherichia coli) | MIC (Klebsiella pneumoniae) | MIC (Vibrio harveyi) | Compound | other results
640 µg/mL (≈ 517 µM) | 80 µg/mL (≈ 64.6 µM) | 80 µg/mL (≈ 64.6 µM) | 160 µg/mL (≈ 129 µM) | 320 µg/mL (≈ 258 µM) | 160 µg/mL (≈ 129 µM) | > 640 µg/mL | 40 µg/mL (≈ 32.3 µM) | > 640 µg/mL | 160 µg/mL (≈ 129 µM) | > 640 µg/mL | 640 µg/mL (≈ 517 µM) | CC(C)C[C@H](NC(=O)CN(Cc1ccc2ccccc2c1)NC(=O)[C@H](C)NC(=O)[C@H](CCCCN)NC(=O)CNC(=O)[C@H](CO)NC(=O)[C@H](CC(C)C)NC(=O)[C@H](C)N)C(=O)N[C@@H](CCCNC(=N)N)C(=O)NN(CC(N)=O)Cc1ccc2ccccc2c1 (H-ALSGKA[X2]LR-X3) | viability at 36 h, 640 ug/ml [1]: 47%
20 µg/mL (≈ 17 µM) | 40 µg/mL (≈ 34.1 µM) | 80 µg/mL (≈ 68.2 µM) | 80 µg/mL (≈ 68.2 µM) | 160 µg/mL (≈ 136 µM) | 80 µg/mL (≈ 68.2 µM) | 80 µg/mL (≈ 68.2 µM) | 80 µg/mL (≈ 68.2 µM) | > 640 µg/mL | 320 µg/mL (≈ 273 µM) | inactive | 40 µg/mL (≈ 34.1 µM) | CC(C)C[C@H](NC(=O)CN(Cc1ccc2ccccc2c1)NC(=O)[C@H](C)NC(=O)[C@H](CCCCN)NC(=O)CNC(=O)[C@H](CO)NC(=O)[C@H](CC(C)C)NC(=O)[C@H](C)N)C(=O)N[C@@H](CCCNC(=N)N)C(=O)N[C@@H](Cc1ccccc1)C(N)=O (H-ALSGKA[X2]LRF-NH2) | hemolysis [2]: 5%
320 µg/mL (≈ 258 µM) | 80 µg/mL (≈ 64.6 µM) | 20 µg/mL (≈ 16.1 µM) | 80 µg/mL (≈ 64.6 µM) | 160 µg/mL (≈ 129 µM) | 80 µg/mL (≈ 64.6 µM) | > 640 µg/mL | 20 µg/mL (≈ 16.1 µM) | > 640 µg/mL | 40 µg/mL (≈ 32.3 µM) | inactive | 640 µg/mL (≈ 517 µM) | CC(C)C[C@H](NC(=O)CN(Cc1cccc2ccccc12)NC(=O)[C@H](C)NC(=O)[C@H](CCCCN)NC(=O)CNC(=O)[C@H](CO)NC(=O)[C@H](CC(C)C)NC(=O)[C@H](C)N)C(=O)N[C@@H](CCCNC(=N)N)C(=O)NN(CC(N)=O)Cc1cccc2ccccc12 (H-ALSGKA[azaβ3(1Nal)]LR-X1) | HC50 [3]: 200 µg/mL; Ratio [4]: 8; Ratio [5]: 10; Ratio [6]: 32; Activity (CHO-K1 [7]): Toxic; Ratio [8]: 8; viability at 36 h, 160 ug/ml [9]: 78%; Activity (CHO-K1 [10]): Non-toxic
320 µg/mL (≈ 285 µM) | inactive | inactive | – | > 640 µg/mL | inactive | inactive | inactive | inactive | inactive | inactive | inactive | CC(C)C[C@H](NC(=O)[C@H](C)N)C(=O)N[C@@H](CO)C(=O)NCC(=O)NN(CCCCN)CC(=O)N[C@@H](C)C(=O)N[C@@H](Cc1ccccc1)C(=O)N[C@@H](CC(C)C)C(=O)N[C@@H](CCCNC(=N)N)C(=O)N[C@@H](Cc1ccccc1)C(N)=O (H-ALSG[X4]AFLRF-NH2) | MIC (Salmonella typhimurium; [11]): inactive
320 µg/mL | 640 µg/mL | 640 µg/mL | – | inactive | inactive | 320 µg/mL | inactive | inactive | 640 µg/mL | inactive | > 640 µg/mL | H-ALSGDAFLRF-NH2 | MIC (Salmonella typhimurium; [11]): inactive
40 µg/mL | 80 µg/mL | 80 µg/mL | 320 µg/mL | 640 µg/mL | inactive | 320 µg/mL | 320 µg/mL | inactive | 80 µg/mL | > 640 µg/mL | 320 µg/mL | H-ALSGKAFLRF-NH2 | hemolysis [2]: < 1.5%; viability at 36 h, 640 ug/ml [1]: 87%

Compound | MIC (Vibrio splendidus) | MIC (Vibrio aestuarianus) | MIC (Priestia megaterium) | MIC (Salmonella typhimurium; Salmonella enterica) | MIC (Pseudomonas aeruginosa) | MIC (Listeria monocytogenes) | MIC (Vibrio alginolyticus) | MIC (Staphylococcus aureus) | MIC (Enterococcus faecalis) | MIC (Escherichia coli) | MIC (Klebsiella pneumoniae) | MIC (Vibrio harveyi) | other results
CC1(C)S[C@@H]2[C@H](NC(=O)[C@H](N)c3ccccc3)C(=O)N2[C@H]1C(=O)O [AMPICILLIN] | 10 µg/mL (≈ 28.6 µM) | 5 µg/mL (≈ 14.3 µM) | 20 µg/mL (≈ 57.2 µM) | 5 µg/mL (≈ 14.3 µM) | 320 µg/mL (≈ 916 µM) | 5 µg/mL (≈ 14.3 µM) | > 320 µg/mL | 5 µg/mL (≈ 14.3 µM) | 5 µg/mL (≈ 14.3 µM) | 5 µg/mL (≈ 14.3 µM) | 5 µg/mL (≈ 14.3 µM) | > 320 µg/mL | –
